Measured values collected from several papers.
Chrna7: Neuronal acetylcholine receptor subunit alpha-7 (Chrna7, Rattus norvegicus, UniProt Q05941)
ache: Acetylcholinesterase (ache, Electrophorus electricus, UniProt O42275)

SMILES	target	read-out	action	method	notes	IC50
CC(C)C[C@H](NC(=O)[C@H]1O[C@@H]1C(=O)O)C(=O)NCCCCN=C(N)N	Pro-cathepsin H (Homo sapiens, UniProt P09668)	enzyme activity	inhibitor	–	–	0.025 µM
CNC(=O)c1ccc(-c2cnn3ccc(C(=O)N(C)c4ccc(Cl)c(C(=O)OC)c4)cc23)cc1	Tyrosine-protein kinase receptor UFO (AXL, Homo sapiens, UniProt P30530)	enzyme activity	inhibitor	–	–	> 30 µM
COc1ccc2c3c([nH]c2c1)CCN(C)CC3	Chrna7	ion current	antagonist	two-electrode voltage clamp	oocytes	10.2 µM
CCCCCCCCCC(=O)N[C@@H](CCCN=C(N)N)C(=O)N[C@H](C(=O)N[C@@H](CCCCN)C(=O)N[C@@H](CCCN=C(N)N)C(=O)CCl)C(C)C	Furin (FURIN, Homo sapiens, UniProt P09958)	enzyme activity	inhibitor	–	–	0.00134 µM
C#CCN(C)CCCCCCCCOc1cccc(CN(C)c2c3c(nc4ccc(C)cc24)CCCC3)c1	ache	enzyme activity	inhibitor	Ellman	–	32.2 µM
COc1ccc2[nH]c3c(c2c1)CCN(C)CC3	Chrna7	ion current	antagonist	two-electrode voltage clamp	oocytes	11.4 µM
CNC(=O)c1ccc(-c2cnn3ccc(C(=O)N(C)c4ccc(Cl)c(C(=O)O)c4)cc23)cc1	Ephrin type-A receptor 4 (EPHA4, Homo sapiens, UniProt P54764)	enzyme activity	inhibitor	–	–	> 30 µM
C#CCN(C)CCCOc1cccc(CN(C)c2c3c(nc4ccc(C)cc24)CCCC3)c1	ache	enzyme activity	inhibitor	Ellman	–	5.36 µM
